# Assay outcomes deposited in PubChem by several laboratories.
# This is a sample that favours compounds with a hit; in the whole collection about 9.8% have one here.
# PMI activator = increases human mannose-6-phosphate isomerase activity; P34949; purified human PMI, coupled resazurin fluorescence, 20 min; stronger effect = higher value; 1 = vehicle control, 0 substrate-free wells; activation factor at 20 µM; 190,000 compounds, 0.005% hits;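 active = activation factor of 2 or more at 20 µM, relative to plate controls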
# Target sequence (P34949 whole entry, looked up): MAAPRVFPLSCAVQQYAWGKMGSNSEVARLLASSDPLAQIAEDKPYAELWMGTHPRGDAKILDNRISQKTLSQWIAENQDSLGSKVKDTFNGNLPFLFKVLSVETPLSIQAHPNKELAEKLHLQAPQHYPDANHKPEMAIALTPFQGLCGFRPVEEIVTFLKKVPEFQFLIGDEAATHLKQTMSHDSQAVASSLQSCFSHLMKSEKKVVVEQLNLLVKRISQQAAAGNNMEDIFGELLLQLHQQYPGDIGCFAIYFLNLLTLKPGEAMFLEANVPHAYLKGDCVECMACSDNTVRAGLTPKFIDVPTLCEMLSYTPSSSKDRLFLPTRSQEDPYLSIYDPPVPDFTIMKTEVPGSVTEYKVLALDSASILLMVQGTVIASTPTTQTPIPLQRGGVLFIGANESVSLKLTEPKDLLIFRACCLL
# Lmaj promast = inhibitors of Leishmania major promastigote growth | inhibition, % at 10 µM | 200,000 compounds, 9% hits | AID 1063 | Leishmania major promastigotes, resazurin fluorescence viability; in the data active = inhibition above about 50%;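 note: promastigotes grown with compound for 44 hours at 28 °C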
# PMI act satM6P = activators of human phosphomannose isomerase at near-saturating mannose 6-phosphate; P34949; coupled PMI enzyme assay, resazurin fluorescence, 20 min; stronger effect = higher value; 1 = untreated enzyme, 0 = substrate-free blank; activation factor at 20 µM; 190,000 compounds, 0.34% hits;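 active = activation factor of 2 or more at 20 µM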
#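 Test system: human PMI in coupled enzyme assay; Input: PMI at 15 ng/mL final; Medium: HEPES buffer, pH 7.4; Schedule: 20 min incubation at room temperature; Technique: resorufin fluorescence at Ex 544/Em 590 nm; Compound: 20 µM single dose; Probe or stimulus: Near-saturating mannose-6-phosphate, 1.0 mM.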
# Rad51 HR inh = blocks human Rad51 in homologous recombination. 200,000 compounds, 0.085% hits. AID 1385. Q06609. hRad51 DNA strand exchange, fluorescence dequenching. inhibition, % at 10 µM;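 active = inhibition above 40% at the single screening dose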;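 note: 0% = DMSO control wells and 100% = blanks with heterologous ssDNA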
#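 System: human Rad51 nucleoprotein filaments preassembled on unlabelled ssDNA. Reagent: labelled 47-mer dsDNA for strand exchange. Schedule: 30-min compound preincubation and 15-min exchange, both room temperature. Measured by: FRET fluorescence dequenching, excitation 485 nm, emission 520 nm. Read-out: Fluorescence-based percent inhibition, control- and blank-normalised. Benchmarks: plate controls and plate blanks.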
# m-calpain inh = blocks pig calpain II enzyme activity; AID 1236; purified calpain II, fluorogenic peptide substrate, 30 min; 220,000 compounds, 0.37% hits; inhibition, % at 16 µM;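 active = inhibition above about 50%, limit read from the data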
# WT yeast gro inh = growth inhibition of WT yeast, mitochondrial fusion screen. AID 1362. inhibition, % at 10 µM. 190,000 compounds, 2.1% hits. mitochondrial fusion phenotypic screen, WT strain; in the data active = inhibition above about 58%; tested in S. cerevisiae
# An asterisk follows results filed as active; i = inactive; nt = no result shown.
SMILES,PMI activator,Lmaj promast,PMI act satM6P,Rad51 HR inh,m-calpain inh,WT yeast gro inh
CC(C)(C)C(=O)c1sc2nc(-c3cccs3)cc(C(F)(F)F)c2c1N,1.3,53.9*,1.3,-282.4,-150.6,6.5
O=C1CC(c2cccc(Cl)c2)Cc2nc(N3CCN(c4ccccc4)CC3)ncc21 (stereo not drawn),0.9,-2.3,0.9,0.3,-12.2,11.0
Cc1ccc(Cn2nc3c(cc2=O)CCc2ccccc2-3)cc1,0.9,-3.5,0.8,-7.9,28.6,73.8*
COc1ccc2c(c1)C(C)=CC(C)(C)N2S(=O)(=O)c1ccc(C)cc1,0.8,97.7*,0.8,-18.6,13.7,45.2
CC(C)(C)NC(=O)CC1C(=O)NCCN1Cc1c(F)cccc1Cl (stereo not drawn),1,-5.8,1,nt,-1.2,4.1
COc1ccccc1N(C)S(=O)(=O)c1ccc(C(=O)Nc2ccc(N3CCOCC3)cc2)cc1,1.1,98.9*,0.8,0.2,-10.8,-3.4
CC(C)(C)c1ccc(C(=O)NC(=S)Nc2nc3c(s2)CCCC3)cc1,1,67.4*,1,-4.0,-3.1,40.2
COC(=O)c1cccc(NC(=O)Nc2ccccc2OC)c1,0.9,10.6,1,8.2,-3.1,17.1
Cc1ccc(CS(=O)(=O)Cc2ccc(C(=O)NCc3ccco3)o2)cc1,1.1,-7.7,1.1,-8.7,-8.4,-26.2
Cc1cccc(N/C(=N\S(=O)(=O)c2ccccc2)C(F)(F)F)c1,1.1,-4.8,1.1,nt,5.1,4.7
COc1ccc(C(=O)N(C)C2CCN(C)CC2)cc1S(=O)(=O)Nc1cc(Cl)ccc1Cl,nt,nt,nt,6.9,-21.2,nt
O=C(SCC(O)C(O)CS)c1cccs1 (stereo not drawn),nt,nt,nt,1.4,9.5,nt
O=C(OCc1nc2ccccc2[n+]([O-])c1C(=O)c1ccccc1)c1cccs1,1,86.4*,1.1,8.8,11.9,2.4
CCCCOC(=O)c1ccc(NC(=O)Nc2ccc(OC)c(OC)c2)cc1,1,1.2,1,2.0,-49.4,12.9
CCN1C(=O)CC(N2CCN(c3ccc(C(=O)c4ccncc4)cc3)CC2)C1=O (stereo not drawn),1.1,73.0*,1.1,9.1,16.0,0.4
CCOC(=O)C1=C(C)NC(C)=C(C(=O)OCC)C1C(=O)OCC(N)=O,1.1,1.8,1.1,0.8,-40.7,2.5
Cc1nc(C/C(=N\N)c2ccc(O)cc2O)cs1,1.6,2.4,2.3*,11.0,-15.9,-14.4
Cc1ccc(C)c(OCCCCCn2ccnc2)c1,0.9,100.2*,1,7.4,-16.2,-3.5
O=C(CSc1ncnc2c1cnn2-c1ccc(Cl)cc1)NCc1ccc2c(c1)OCO2,1,52.1*,1,-6.6,8.6,-5.0
O=C(CCc1ccc(Oc2cc([N+](=O)[O-])cc([N+](=O)[O-])c2)cc1)NC1CCCC1,0.9,98.6*,0.9,-3.0,-13.5,2.5
Cc1cc[n+](Cc2ccc([N+](=O)[O-])cc2)cc1,1,-7.8,0.9,5.7,-2.5,8.0
O=C(NCc1nnc(SCc2ccc(C(F)(F)F)cc2)n1-c1ccccc1)C12CC3CC(CC(C3)C1)C2,0.9,2.6,1,-2.1,6.1,71.8*
CCOc1ccc(NC(=O)c2cc(F)c(F)cc2Cl)cc1OCC,1.1,-0.6,1.1,6.8,3.6,1.0
CN(Cc1cc2ccccc2[nH]c1=O)S(C)(=O)=O,1,-4.6,0.9,5.2,8.9,14.2
COc1ccc(N(C)S(=O)(=O)c2cccc(C(=O)Nc3cc(OC)ccc3OC)c2)cc1,1,81.7*,1,24.2,15.3,13.1
SMILES,PMI activator,Lmaj promast,PMI act satM6P,Rad51 HR inh,m-calpain inh,WT yeast gro inh
O=C(COC(=O)CCSc1ccccc1Cl)NCc1ccco1,0.9,1.5,1,8.9,-28.3,3.6
O=c1c2ccccc2nc(-c2ccccc2)n1Cc1ccco1,1,-5.0,1,-31.1,-15.0,12.0
CCOC(=O)/C(=C/C=C1\Sc2cc(OCC)c(OCC)cc2N1CC)C(C)=O,0.8,67.7*,0.6,i,-51.6,8.1
COc1ccc(NC(=S)NC2CC3CCC(C2)N3Cc2ccco2)cc1 (stereo not drawn),1,42.5,1.1,-3.1,17.8,-12.7
O=c1c(C(c2nnnn2C2CCCCC2)N2CCCCC2)coc2ccc(Cl)cc12 (stereo not drawn),0.9,62.5*,1,-6.2,-29.7,28.0
CC1(c2ccccc2)CC2CC(c3ccccc3)N1O2 (stereo not drawn),1,2.5,1.1,nt,-6.1,1.0
COc1cc(-c2noc(CCCC(=O)NCc3ccccc3)n2)cc(OC)c1OC,1,4.2,1.1,-7.7,10.3,11.7
COc1ccc(CCN(Cc2cc3cccc(C)c3n3nnnc23)C(=O)c2ccncc2)cc1OC,nt,8.4,nt,8.2,-38.8,-8.8
O=C1/C(=C/c2cccnc2)Oc2cc(OS(=O)(=O)c3ccc(Cl)cc3)ccc21,1,14.1,1,-4.8,-155.7,6.5
CC(C)CSc1n[nH]c(=S)s1,0.8,-8.6,1.4,0.8,3.4,0.5
CC1=CC(=O)N(c2ccc(C)cc2)C1c1ccc(Cl)cc1 (stereo not drawn),1,61.1*,1,-3.0,-12.6,25.8
Cc1ccc(NC(=O)c2ccccc2-c2ccc(C(F)(F)F)cc2)cc1S(=O)(=O)N1CCOCC1,1,93.3*,0.9,6.8,-8.0,18.1
O=C(COC(=O)CCC(=O)c1cccs1)Nc1ccccc1[N+](=O)[O-],1,-1.0,1.1,-6.4,0.3,-20.1
CCOc1ccc(NC(=S)N(CCCN2CCCC2)Cc2cccn2Cc2ccc(Cl)cc2)cc1,1,100.0*,1,1.2,-7.2,70.7*
CCNc1ccc(Br)cc(C(=O)/C=C/c2ccc(Cl)cc2)c1=O,1.1,83.9*,1.2,nt,-60.1,7.9
O=C(/C=C/c1cccs1)NC(=S)NNC(=O)Cc1cccs1,1.2,63.8*,1.2,2.4,-18.9,-10.3
CCOC(=O)c1ccc2c(c1)N(Cc1ccccc1C)C(=O)c1ccccc1S2=O (stereo not drawn),nt,99.2*,nt,nt,23.5,-11.7
COc1ccccc1NC(=O)CSc1nc2ncccc2[nH]1,1,7.4,1.1,4.1,-49.3,10.1
Fc1ccc(Nc2nnc(C(F)(F)F)s2)cc1,nt,nt,nt,22.9,8.5,nt
COC(=O)c1ccc(CN2CCN(C(C)C)C(CCO)C2)cc1 (stereo not drawn),1.1,3.5,1.1,-44.6,3.6,-7.0
CCN1C(=C2C(=O)c3ccccc3C2=O)C=Cc2ccccc21,0.9,27.0,0.9,1.4,-2.8,8.7
OCCN1CCN(C(=S)NCCc2ccccc2)CC1,0.9,2.8,0.9,-1.1,-20.8,3.5
NNc1nc2c(-c3ccc(Cl)cc3)nnn2c2ccccc12,1,86.2*,1.1,-11.0,-138.9,20.1
O=C(CSCc1ccc(F)cc1)Nc1ccc(F)cc1,1,-5.9,1,6.4,3.2,14.8
